The nature of data set [1]: Inhibition of telomerase by TRAP assay. Further details: species or system Homo sapiens. The gist of the method:
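Cell-free modified TRAP using A2780 ovarian carcinoma extract, 0.04 μg protein. TS primer extended in TRAP buffer pH 8.3 with 68 mM KCl, 1.5 mM MgCl2, 50 μM dNTPs and [32P]dCTP, agent up to 50 μM final, 20 min at 25 °C. Then 31 PCR cycles; products read by denaturing gel phosphorimaging or filter scintillation counting.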

The nature of data set [2]: Dissociation constant, pKa of the compound. Type of data set: physicochemical. The method in brief: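 UV titration across pH. Molar extinction coefficient read at the two wavelengths where ε changes most between acidic and basic solution, then plotted against pH. pKa taken as the pH midway between the horizontal sections of the curve.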
For data set [3], the species on record is Homo sapiens. In words: Induction of G-quadruplex in G-rich human telomere 21 DNA assessed as circular dichroism spectral change at 50 uM. The gist of the method:
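Telo21 at 5 μM strand in 10 mM Tris-HCl pH 7.4, no metal ions, compound at 50 μM. Annealed at 90 °C, cooled slowly, held at 4 °C for several hours. CD recorded 320–200 nm, 16 scans at 100 nm/min, 1 nm bandwidth, buffer baseline subtracted.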
A general note: CD spectra are sensitive to the conformation of chiral molecules.

Data set [4] is filed under the species Homo sapiens. In words: Induction of G-quadruplex in G-rich human telomere 21 DNA by EMSA. The gist of the method: (§1)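 Native-gel shift of 20 μM telo21 in 10 mM Tris-HCl pH 7.4, with or without 100 mM KCl, heated 95 °C for 10 min then cooled. Compound titrated in at increasing concentrations and incubated 4–8 h at room temperature. Run on native 15% PAGE in TBE for 2 h, silver-stained; G-quadruplex and single-strand bands scored.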
On the technique in general: A gel shift assay detects complexes by their altered migration in electrophoresis.

The species named for data set [5] is Homo sapiens. In words: Destruction of parallel G-quadruplexes in mixed G-quadruplex human telomere 21 DNA in presence of 0.1 M potassium.
For data set [6], the species on record is Homo sapiens. In words: Induction of G-quadruplex in G-rich human telomere 21 DNA in presence of 100 mM K+ ions by EMSA. The method in brief: as §1

Activity calls are given as the source filed them. The calls are words filed in the database; no cut-off is given here.

`c1ccc2nc3c(cc2c1)[nH]c1ccccc13` [QUINDOLINE]: the IC50 – broadly, the concentration at which inhibition is half-maximal – in data set [1] was more than 138 µM. Besides, the pKa (commonly the pH at which an ionisable group is half protonated) in data set [2] is 4.2.
Take `OCCCNc1c2ccccc2nc2c1[nH]c1ccccc12`: 1.55 µM corresponded to half-maximal inhibition in data set [1] (IC50). This molecule also registered a pKa in data set [2] of 8.3. For the same molecule, in data set [3], the result was Active.
In the case of `c1ccc2c(NCCN3CCOCC3)c3[nH]c4ccccc4c3nc2c1`, the IC50 in data set [1] is 0.55 µM. The outcome in data set [4], in data set [5], in data set [6] and in data set [3] was Active. The molecule further came in with a pKa in data set [2] of 8.4.
As for `CN(C)CCNc1c2ccccc2nc2c1oc1ccccc12`, half-maximal inhibition in data set [1] (IC50) required 7.11 µM. This molecule returned a pKa in data set [2] of 8.2. Further, the outcome in data set [3] was Active.
Regarding `OCCNc1c2ccccc2nc2c1[nH]c1ccccc12`, the IC50 in data set [1] came out at 2.35 µM. Also, the pKa in data set [2] was found to be 8.3. For the same molecule, the outcome in data set [3] was Active.
In the case of `OCCNc1c2ccccc2nc2c1oc1ccccc12`, the IC50 in data set [1] worked out at 12.3 µM. In addition, the pKa in data set [2] was found to be 8.2. The result in data set [3] was Active.
Turning to `OCCCNc1c2ccccc2nc2c1oc1ccccc12`, 8.12 µM corresponded to half-maximal inhibition in data set [1] (IC50). Besides, the pKa in data set [2] came to 8.2. Besides, in data set [3], the result was Active.
In data set [1], `c1ccc2c(NCCN3CCOCC3)c3oc4ccccc4c3nc2c1` registered an IC50 of 4.38 µM. For the same molecule, the pKa in data set [2] stood at 8.2. The result in data set [3] was Active.
As to `CN(C)CCCNc1c2ccccc2nc2c1[nH]c1ccccc12`, the IC50 in data set [1] was determined as 0.44 µM. In data set [2], this molecule showed a pKa of 8.4. Further, in data set [3], the outcome was Active.
In turn, `CN(C)CCNc1c2ccccc2nc2c1[nH]c1ccccc12` had an IC50 in data set [1] of 1.12 µM. The same molecule registered a pKa in data set [2] of 8.3. Besides, in data set [3], the outcome was Active.
Molecule `CN(C)CCCNc1c2ccccc2nc2c1oc1ccccc12` came in with an IC50 in data set [1] of 3.29 µM. In data set [2], the pKa worked out at 8.3. In data set [3], the outcome was Active.

The record behind these values is ChEMBL document CHEMBL1139482, “Synthesis and evaluation of quindoline derivatives as G-quadruplex inducing and stabilizing ligands and potential inhibitors of telomerase” (J Med Chem, 2005).
